For test [1], the target named is Serine/threonine-protein kinase 16 (Homo sapiens) (UniProt O75716). The test can be described thus: Inhibition of STK16 at 1 uM.
Test [2] deals with T1, MAP kinase-activated protein kinase 5 (Homo sapiens) (UniProt Q8IW41).
T1 sequence (whole entry): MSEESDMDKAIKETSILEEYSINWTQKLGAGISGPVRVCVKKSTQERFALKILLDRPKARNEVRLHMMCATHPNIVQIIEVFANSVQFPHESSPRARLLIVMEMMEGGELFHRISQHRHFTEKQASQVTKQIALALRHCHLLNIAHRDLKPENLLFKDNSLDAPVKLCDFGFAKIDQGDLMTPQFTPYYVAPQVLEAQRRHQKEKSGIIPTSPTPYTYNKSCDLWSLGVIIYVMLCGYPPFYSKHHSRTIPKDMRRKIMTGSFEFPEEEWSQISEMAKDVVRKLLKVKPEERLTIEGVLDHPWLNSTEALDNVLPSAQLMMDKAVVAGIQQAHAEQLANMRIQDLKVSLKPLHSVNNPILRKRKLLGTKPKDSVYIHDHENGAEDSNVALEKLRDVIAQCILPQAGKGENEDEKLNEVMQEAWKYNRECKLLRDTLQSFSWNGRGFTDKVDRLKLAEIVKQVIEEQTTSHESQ
The test can be described thus: Inhibition of MAPKAPK5 at 1 uM.

Test [3] deals with Serine/threonine-protein kinase NIM1 (Homo sapiens) (UniProt Q8IY84). The test can be described thus: Inhibition of NIM1 at 1 uM.
In test [4] the target is Phosphatidylinositol 4,5-bisphosphate 3-kinase catalytic subunit alpha isoform (Homo sapiens) (UniProt P42336). As to the kind of experiment: Inhibition of PIK3CA at 1 uM.
Test [5] concerns the target T2, Hormonally up-regulated neu tumor-associated kinase (Homo sapiens) (UniProt P57058).
T2 sequence (whole entry): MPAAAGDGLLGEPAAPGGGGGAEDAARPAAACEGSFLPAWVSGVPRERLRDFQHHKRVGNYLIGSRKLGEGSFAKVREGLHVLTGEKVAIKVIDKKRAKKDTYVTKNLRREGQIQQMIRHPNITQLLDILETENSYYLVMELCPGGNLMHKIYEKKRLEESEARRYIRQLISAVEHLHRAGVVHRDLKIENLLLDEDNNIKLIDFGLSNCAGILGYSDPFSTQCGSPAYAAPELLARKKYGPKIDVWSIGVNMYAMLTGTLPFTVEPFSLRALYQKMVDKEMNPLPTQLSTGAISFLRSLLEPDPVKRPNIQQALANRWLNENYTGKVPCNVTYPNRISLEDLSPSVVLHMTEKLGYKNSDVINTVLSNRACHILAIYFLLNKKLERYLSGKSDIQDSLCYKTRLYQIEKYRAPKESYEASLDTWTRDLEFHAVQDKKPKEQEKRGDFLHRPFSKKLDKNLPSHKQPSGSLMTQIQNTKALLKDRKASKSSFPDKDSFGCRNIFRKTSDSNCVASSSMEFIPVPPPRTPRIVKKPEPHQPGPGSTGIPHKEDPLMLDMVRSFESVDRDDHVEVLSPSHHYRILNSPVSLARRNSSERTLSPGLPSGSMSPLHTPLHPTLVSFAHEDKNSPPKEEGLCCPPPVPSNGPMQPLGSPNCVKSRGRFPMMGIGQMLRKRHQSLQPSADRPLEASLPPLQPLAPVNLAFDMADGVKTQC
The test can be described thus: Inhibition of HUNK at 1 uM.

The target of test [6] is Serine/threonine-protein kinase Nek6 (Homo sapiens) (UniProt Q9HC98). The test can be described thus: Inhibition of NEK6 at 1 uM.
Test [7] addresses Death-associated protein kinase 1 (Homo sapiens) (UniProt P53355). As to the kind of experiment: Inhibition of DAPK1 at 1 uM. In a few lines:
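Single-concentration screen using Ambit Bioscience KINOMEscan technology across a panel of 250–400 kinases. Per-kinase inhibition from this screen was summarized as S(90), the fraction of kinases inhibited by more than 90%.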

Test [8] has as its system Proto-oncogene tyrosine-protein kinase receptor Ret (Homo sapiens), P07949 [M918T]. As to the kind of experiment: Inhibition of RET M918T mutant at 1 uM.
The target of test [9] is T3, Discoidin domain-containing receptor 2 (Homo sapiens) (UniProt Q16832).
T3 sequence (whole entry): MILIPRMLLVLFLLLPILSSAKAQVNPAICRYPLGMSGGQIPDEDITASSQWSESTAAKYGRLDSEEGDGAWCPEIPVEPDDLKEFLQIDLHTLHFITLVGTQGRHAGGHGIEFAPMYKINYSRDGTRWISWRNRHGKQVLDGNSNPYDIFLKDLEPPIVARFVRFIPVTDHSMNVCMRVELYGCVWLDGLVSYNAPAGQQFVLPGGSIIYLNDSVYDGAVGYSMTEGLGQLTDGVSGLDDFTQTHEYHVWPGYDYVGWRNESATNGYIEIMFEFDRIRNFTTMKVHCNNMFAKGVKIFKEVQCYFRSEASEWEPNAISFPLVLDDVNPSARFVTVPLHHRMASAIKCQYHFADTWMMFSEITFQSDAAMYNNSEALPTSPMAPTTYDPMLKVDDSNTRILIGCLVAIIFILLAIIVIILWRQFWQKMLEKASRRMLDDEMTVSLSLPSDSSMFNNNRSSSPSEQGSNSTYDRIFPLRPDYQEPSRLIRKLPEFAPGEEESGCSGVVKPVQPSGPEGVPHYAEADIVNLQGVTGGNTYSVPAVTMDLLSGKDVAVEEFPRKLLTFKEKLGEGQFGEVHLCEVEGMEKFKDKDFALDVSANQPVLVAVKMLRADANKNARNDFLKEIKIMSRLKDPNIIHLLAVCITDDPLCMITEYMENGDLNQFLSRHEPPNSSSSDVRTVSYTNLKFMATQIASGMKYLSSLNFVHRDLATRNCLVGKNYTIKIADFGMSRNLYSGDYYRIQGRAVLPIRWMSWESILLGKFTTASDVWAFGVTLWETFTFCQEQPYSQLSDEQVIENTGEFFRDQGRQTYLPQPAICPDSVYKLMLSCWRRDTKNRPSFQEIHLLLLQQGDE
As to the kind of experiment: Inhibition of DDR2 at 1 uM.

The record followed here is ChEMBL document CHEMBL1165965, “Synthesis and structure-activity relationships of 1,2,3,4-tetrahydropyrido[2,3-b]pyrazines as potent and selective inhibitors of the anaplastic lymphoma kinase” (Bioorg Med Chem, 2010).

A word on the inhibition: it is how much of the control response was suppressed.

Proto-oncogene tyrosine-protein kinase receptor Ret (Homo sapiens), P07949 [M918T], sequence (P07949 whole entry M918T, the tested form may be a part): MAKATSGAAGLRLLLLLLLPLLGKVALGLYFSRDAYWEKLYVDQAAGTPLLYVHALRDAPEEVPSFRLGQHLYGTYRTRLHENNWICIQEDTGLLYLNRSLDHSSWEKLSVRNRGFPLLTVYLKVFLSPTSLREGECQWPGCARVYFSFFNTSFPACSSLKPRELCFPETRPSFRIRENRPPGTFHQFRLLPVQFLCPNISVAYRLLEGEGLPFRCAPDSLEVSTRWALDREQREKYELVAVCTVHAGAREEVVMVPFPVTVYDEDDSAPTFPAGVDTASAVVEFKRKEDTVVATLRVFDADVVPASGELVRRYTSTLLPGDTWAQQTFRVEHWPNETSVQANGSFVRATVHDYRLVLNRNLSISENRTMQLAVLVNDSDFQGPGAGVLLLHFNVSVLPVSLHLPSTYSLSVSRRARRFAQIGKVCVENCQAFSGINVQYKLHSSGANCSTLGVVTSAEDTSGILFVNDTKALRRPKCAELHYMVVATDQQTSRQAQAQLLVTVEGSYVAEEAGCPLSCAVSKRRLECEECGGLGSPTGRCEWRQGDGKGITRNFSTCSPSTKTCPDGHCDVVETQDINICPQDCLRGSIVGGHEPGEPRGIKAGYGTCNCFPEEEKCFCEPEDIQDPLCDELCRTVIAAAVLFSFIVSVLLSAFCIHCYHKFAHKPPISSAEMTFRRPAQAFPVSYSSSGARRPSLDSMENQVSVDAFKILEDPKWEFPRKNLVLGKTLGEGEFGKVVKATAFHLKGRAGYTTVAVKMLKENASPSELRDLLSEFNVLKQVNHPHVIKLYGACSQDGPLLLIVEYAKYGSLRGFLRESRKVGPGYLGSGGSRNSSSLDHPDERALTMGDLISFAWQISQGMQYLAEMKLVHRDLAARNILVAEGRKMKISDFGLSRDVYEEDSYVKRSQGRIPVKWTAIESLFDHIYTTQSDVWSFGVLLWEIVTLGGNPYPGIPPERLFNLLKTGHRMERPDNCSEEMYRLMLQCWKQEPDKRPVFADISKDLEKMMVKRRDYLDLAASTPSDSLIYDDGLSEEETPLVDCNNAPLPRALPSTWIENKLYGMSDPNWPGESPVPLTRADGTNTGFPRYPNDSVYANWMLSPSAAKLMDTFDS
Death-associated protein kinase 1 (Homo sapiens), sequence (P53355 whole entry, looked up): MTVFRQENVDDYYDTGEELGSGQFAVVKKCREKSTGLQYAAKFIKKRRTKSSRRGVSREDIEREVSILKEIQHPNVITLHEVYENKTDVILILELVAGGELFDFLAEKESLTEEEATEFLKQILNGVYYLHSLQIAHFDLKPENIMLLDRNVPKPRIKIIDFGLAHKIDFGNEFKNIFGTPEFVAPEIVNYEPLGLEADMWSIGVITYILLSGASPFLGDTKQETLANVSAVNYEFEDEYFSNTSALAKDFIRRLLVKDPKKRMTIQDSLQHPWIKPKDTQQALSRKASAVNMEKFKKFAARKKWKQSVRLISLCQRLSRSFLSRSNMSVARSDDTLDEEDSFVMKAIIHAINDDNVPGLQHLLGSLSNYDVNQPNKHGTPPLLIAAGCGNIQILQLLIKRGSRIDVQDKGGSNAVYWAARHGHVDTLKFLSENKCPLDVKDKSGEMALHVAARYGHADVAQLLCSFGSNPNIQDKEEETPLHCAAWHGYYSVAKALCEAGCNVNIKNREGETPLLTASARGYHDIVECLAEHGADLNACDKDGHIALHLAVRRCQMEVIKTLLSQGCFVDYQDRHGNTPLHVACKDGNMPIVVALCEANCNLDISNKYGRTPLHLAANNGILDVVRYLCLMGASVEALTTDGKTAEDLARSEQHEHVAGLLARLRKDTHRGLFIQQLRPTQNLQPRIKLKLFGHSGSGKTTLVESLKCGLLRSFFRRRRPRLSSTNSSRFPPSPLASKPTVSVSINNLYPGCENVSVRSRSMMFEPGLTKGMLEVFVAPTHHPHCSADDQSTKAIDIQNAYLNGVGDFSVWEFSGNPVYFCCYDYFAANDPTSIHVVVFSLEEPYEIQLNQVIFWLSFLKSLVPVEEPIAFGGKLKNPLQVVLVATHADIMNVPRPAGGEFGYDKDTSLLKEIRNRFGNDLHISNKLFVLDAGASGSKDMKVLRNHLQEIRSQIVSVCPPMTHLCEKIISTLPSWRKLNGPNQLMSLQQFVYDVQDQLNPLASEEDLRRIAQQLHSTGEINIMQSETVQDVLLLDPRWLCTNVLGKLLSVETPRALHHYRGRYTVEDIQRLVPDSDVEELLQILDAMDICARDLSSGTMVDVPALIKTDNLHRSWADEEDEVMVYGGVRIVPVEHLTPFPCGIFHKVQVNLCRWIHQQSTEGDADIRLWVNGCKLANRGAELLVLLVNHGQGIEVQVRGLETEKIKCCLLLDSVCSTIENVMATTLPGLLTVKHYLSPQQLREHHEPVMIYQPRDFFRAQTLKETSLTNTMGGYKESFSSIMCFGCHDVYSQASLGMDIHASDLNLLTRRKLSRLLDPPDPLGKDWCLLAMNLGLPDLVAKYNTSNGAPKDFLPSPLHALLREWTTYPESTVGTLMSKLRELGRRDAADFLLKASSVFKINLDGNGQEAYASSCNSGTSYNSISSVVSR
Serine/threonine-protein kinase NIM1 (Homo sapiens), sequence (Q8IY84 whole entry, canonical isoform): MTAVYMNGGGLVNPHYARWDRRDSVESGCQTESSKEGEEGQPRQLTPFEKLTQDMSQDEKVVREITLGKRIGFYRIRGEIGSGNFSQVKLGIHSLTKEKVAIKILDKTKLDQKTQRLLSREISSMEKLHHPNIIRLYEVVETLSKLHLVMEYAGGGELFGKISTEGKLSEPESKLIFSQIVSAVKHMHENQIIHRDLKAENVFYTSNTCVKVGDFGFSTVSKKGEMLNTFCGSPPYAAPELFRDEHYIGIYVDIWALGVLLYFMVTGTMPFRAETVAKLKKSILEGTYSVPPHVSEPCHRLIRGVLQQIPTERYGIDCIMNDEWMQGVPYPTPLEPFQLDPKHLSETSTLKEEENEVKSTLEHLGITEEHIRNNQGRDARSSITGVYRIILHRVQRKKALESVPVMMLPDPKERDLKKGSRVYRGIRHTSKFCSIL
Serine/threonine-protein kinase 16 (Homo sapiens), sequence (O75716 whole entry): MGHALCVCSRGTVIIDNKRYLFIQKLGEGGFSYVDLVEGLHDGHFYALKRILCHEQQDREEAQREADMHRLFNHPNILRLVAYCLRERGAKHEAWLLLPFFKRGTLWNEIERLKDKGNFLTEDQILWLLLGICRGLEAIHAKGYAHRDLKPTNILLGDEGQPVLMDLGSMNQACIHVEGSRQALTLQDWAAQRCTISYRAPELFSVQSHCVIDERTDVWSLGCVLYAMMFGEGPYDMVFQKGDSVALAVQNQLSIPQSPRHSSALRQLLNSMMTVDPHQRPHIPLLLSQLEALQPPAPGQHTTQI
Phosphatidylinositol 4,5-bisphosphate 3-kinase catalytic subunit alpha isoform (Homo sapiens), sequence (P42336 whole entry, canonical isoform): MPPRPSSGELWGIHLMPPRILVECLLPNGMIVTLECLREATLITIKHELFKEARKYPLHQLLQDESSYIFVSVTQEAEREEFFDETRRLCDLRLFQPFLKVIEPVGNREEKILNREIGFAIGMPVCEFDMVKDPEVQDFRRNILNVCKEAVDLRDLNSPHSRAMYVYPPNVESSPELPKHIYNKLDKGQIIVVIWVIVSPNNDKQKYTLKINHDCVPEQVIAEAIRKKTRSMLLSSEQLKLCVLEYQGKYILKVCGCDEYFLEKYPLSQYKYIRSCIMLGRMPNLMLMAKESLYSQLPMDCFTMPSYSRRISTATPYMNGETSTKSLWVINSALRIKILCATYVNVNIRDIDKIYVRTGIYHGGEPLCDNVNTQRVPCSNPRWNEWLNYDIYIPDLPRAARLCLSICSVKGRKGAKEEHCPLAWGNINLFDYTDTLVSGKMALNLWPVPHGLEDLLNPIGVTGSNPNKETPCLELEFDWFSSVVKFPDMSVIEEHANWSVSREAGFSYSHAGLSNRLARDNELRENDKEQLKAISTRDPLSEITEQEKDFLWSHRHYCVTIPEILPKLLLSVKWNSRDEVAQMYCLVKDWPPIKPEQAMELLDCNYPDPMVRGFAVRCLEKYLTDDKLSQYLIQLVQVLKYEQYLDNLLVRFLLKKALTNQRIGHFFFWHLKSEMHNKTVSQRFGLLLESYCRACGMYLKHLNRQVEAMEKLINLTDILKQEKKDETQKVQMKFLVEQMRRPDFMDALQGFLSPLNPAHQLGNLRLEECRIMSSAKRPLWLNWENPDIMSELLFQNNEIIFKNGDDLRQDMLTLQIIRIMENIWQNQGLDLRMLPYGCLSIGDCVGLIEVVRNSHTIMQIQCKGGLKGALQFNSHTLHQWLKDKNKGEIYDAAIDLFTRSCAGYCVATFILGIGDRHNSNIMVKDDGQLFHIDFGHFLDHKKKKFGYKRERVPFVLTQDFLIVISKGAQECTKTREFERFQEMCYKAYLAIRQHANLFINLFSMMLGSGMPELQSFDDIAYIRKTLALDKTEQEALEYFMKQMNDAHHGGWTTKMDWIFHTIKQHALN
Serine/threonine-protein kinase Nek6 (Homo sapiens), sequence (Q9HC98 whole entry): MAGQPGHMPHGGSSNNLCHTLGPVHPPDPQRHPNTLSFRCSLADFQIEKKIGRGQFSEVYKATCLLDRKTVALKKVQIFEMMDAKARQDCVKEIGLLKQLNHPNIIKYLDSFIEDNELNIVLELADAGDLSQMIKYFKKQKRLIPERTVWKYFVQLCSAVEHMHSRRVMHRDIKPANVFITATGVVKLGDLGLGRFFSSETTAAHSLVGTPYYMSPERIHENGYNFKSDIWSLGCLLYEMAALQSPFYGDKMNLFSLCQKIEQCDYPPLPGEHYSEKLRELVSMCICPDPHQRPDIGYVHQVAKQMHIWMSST

As to `FC(F)(F)c1ccc(Cl)cc1CN1CCNc2ncc(-c3ccnc(N4CCNCC4)c3)cc21`, the inhibition in test [1], in test [2], in test [3], in test [4], in test [5] and in [6] was < 50% each time. In addition, the inhibition in test [7] is < 50%; in [8], 67%; in test [9], < 50%.

As to `CN1CCN(c2ccc(-c3cnc4c(c3)N(Cc3cc(Cl)ccc3Cl)CCN4)cn2)CC1`, the inhibition in test [1], in test [2], in test [3], in test [4], in test [5] and in test [6] was < 50% throughout. Besides, the inhibition in test [7], in [8] and in [9] was < 50% each time.

Consider `COC1CCN(C(=O)c2ccc(-c3cnc4c(c3)N(Cc3cc(Cl)ccc3C(F)(F)F)CCN4)cc2)CC1`, for which the inhibition in test [1], in test [4], in test [6], in [7] and in [9] was < 50% each time.

For `O=C(c1ccc(-c2cnc3c(c2)N(Cc2cc(Cl)ccc2C(F)(F)F)CCN3)cc1)N1CCCCC1`, the inhibition in test [1], in test [4], in [6] and in test [7] was < 50% throughout.

On to `O=C(O)c1ccc(-c2cnc3c(c2)N(Cc2cc(Cl)ccc2C(F)(F)F)CCN3)cc1`, for which the inhibition in test [1], in [4], in test [6] and in test [7] was < 50% in each case.

As to `CN1CCN(c2ccc(-c3cnc4c(c3)N(Cc3cc(F)ccc3F)CCN4)cn2)CC1`, the inhibition in test [1], in [2], in [3], in test [4], in test [5] and in test [6] was < 50% in each case. The inhibition in test [7], in test [8] and in test [9] was < 50% in each case.

As to `O=C(c1ccc(-c2cnc3c(c2)N(Cc2cc(Cl)ccc2C(F)(F)F)CCN3)cc1)N1CCC(N2CCCC2)CC1`, the inhibition in [1], in test [4], in test [6], in test [7] and in [9] was < 50% throughout.

As for `CN1CCN(c2ccc(-c3cnc4c(c3)N(Cc3c(F)ccc(F)c3Cl)CCN4)cn2)CC1`, the inhibition in test [1], in test [2], in [3], in test [4], in test [5] and in test [6] was < 50% in each case. The inhibition in test [7], in [8] and in test [9] was < 50% each time.

On to `CC(=O)N1CCN(c2cc(-c3cnc4c(c3)N(Cc3cc(Cl)ccc3C(F)(F)F)CCN4)ccn2)CC1`, for which the inhibition in test [1], in test [2], in [3], in test [4], in test [5] and in [6] was < 50% in each case. For the same compound, the inhibition in test [7], in test [8] and in test [9] was < 50% throughout.

As to `CN1CCN(c2ccc(-c3cnc4c(c3)N(Cc3cc(Cl)ccc3C(F)(F)F)CCN4)cn2)CC1`, the inhibition in test [1], in test [2], in test [3], in test [4], in test [5] and in test [6] was < 50% each time. The inhibition in test [7], in [8] and in [9] was < 50% throughout.
